# Measured values: ChEMBL document CHEMBL1121642, “Synthesis and antiherpetic activity of some 4-[(aryloxy)alkyl]pyrazoles” (1981)
# Active and inactive are the calls of the source. The rule behind the calls is not given here.
# Key:
# [1] = tested on: Human alphaherpesvirus 2; test: Tested in vitro for minimum inhibitory activity against Herpes simplex virus type -2 (HSV-2); type: functional
# [2] = organism: Mus musculus; test: Effect on the survival rate of mice infected intravaginally with Herpes simplex virus type -2 (HSV-2) at 10% dosage twice in a day; type: functional
# Procedure, shortened: (§1)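 Mice infected intravaginally with a tampon (dental pellet) saturated with HSV suspension. Aqueous drug solution given intravaginally b.i.d. on cotton tampons, starting 4 h postinfection. Each tampon stayed in 24 h, was re-moistened with 0.02 mL drug 6 h after insertion, and was replaced daily. Deaths were recorded daily to 14 days. Read-out: % survival and average survival time, with survivors scored >14 days.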
# [3] = organism: Mus musculus; test: Effect on the survival rate of mice infected intravaginally with Herpes simplex virus type -2 (HSV-2) at 5% dosage twice in a day; type: functional; procedure, shortened: as §1
# [4] = tested on: Human alphaherpesvirus 2; test: Tested in vitro for minimum inhibitory activity against Herpes simplex virus type -2 (HSV-2); Inactive; type: functional, organism-based
# [5] = tested on: Mus musculus; test: Effect on the survival rate of mouse infected with herpes genitalis (HSV-2) administered intravaginally at 2% dosage twice in a day; type: functional
# Procedure, shortened: (§2)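 HSV-2 mouse genital model, infected intravaginally. Drug prepared in water + 1% gum tragacanth and given intravaginally b.i.d. via saturated cotton tampons, starting 4 h postinfection. Tampons were re-dosed with 0.02 mL 6 h after insertion and replaced daily. Test ended at day 14, with survivors assigned survival time >14 days. Read-out: % survival and average survival time.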
# [6] = tested on: Mus musculus; test: Effect on the survival rate of mouse infected with herpes genitalis (HSV-2) administered intravaginally at 5% dosage twice in a day; type: functional; procedure, shortened: as §2
# [7] = organism: Mus musculus; test: Number of mice recovered from virus infected with Herpes simplex virus type-2 at 1.25% dosage twice in 2 nd day out of 10 mice sampled; type: functional
# Procedure, shortened: (§3)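 Mice were infected intravaginally with HSV-2 Curtis strain. Starting 4 h postinfection, they were treated intravaginally with cotton tampons saturated with 10, 5, 2.5 or 1.25% drug solution, replaced daily, plus 0.02 mL added 6 h later. Vaginal washings with 1.5 mL M-199 were taken each morning on days 1–7, frozen at −70 °C and assayed in BSC-1 cells. Read-out: mice with recoverable virus/mice sampled.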
# [8] = organism: Mus musculus; test: Number of mice recovered from virus infected with Herpes simplex virus type-2 at 10% dosage twice in 7 th day out of 10 mice sampled; type: functional; procedure, shortened: as §3
# [9] = organism: Mus musculus; test: Number of mice recovered from virus infected with Herpes simplex virus type-2 at 2.5% dosage twice in 4 th day out of 10 mice sampled; type: functional; procedure, shortened: as §3
# [10] = organism: Mus musculus; test: Number of mice recovered from virus infected with Herpes simplex virus type-2 at 1.25% dosage twice in 4 th day out of 10 mice sampled; type: functional; procedure, shortened: as §3
# [11] = organism: Mus musculus; test: Number of mice recovered from virus infected with Herpes simplex virus type-2 at 2.5% dosage twice in 2 nd day out of 10 mice sampled; type: functional; procedure, shortened: as §3
# [12] = organism: Mus musculus; test: Number of mice recovered from virus infected with Herpes simplex virus type-2 at 1.25% dosage twice in 1st day out of 10 mice sampled; type: functional; procedure, shortened: as §3
# [13] = organism: Mus musculus; test: Number of mice recovered from virus infected with Herpes simplex virus type-2 at 10% dosage twice in 2 nd day out of 10 mice sampled; type: functional; procedure, shortened: as §3
# [14] = organism: Mus musculus; test: Number of mice recovered from virus infected with Herpes simplex virus type-2 at 2.5% dosage twice in 7 th day out of 8 mice sampled; type: functional; procedure, shortened: as §3
# [15] = tested on: Mus musculus; test: Effect on the survival rate of mice infected with HSV-1 administered intravaginally at 2.5% dosage twice in a day; type: functional; procedure, shortened: as §1
# [16] = organism: Mus musculus; test: Number of mice recovered from virus infected with Herpes simplex virus type-2 at 2.5% dosage twice in 3 rd day out of 10 mice sampled; type: functional; procedure, shortened: as §3
# [17] = organism: Mus musculus; test: Number of mice recovered from virus infected with Herpes simplex virus type-2 at 10% dosage twice in 1st day out of 10 mice sampled; type: functional; procedure, shortened: as §3
# [18] = organism: Mus musculus; test: Number of mice recovered from virus infected with Herpes simplex virus type-2 at 5% dosage twice in 6 th day out of 8 mice sampled; type: functional; procedure, shortened: as §3
# [19] = tested on: Mus musculus; test: Effect on the survival rate of mice infected with HSV-1 administered intravaginally at 10% dosage twice in a day; type: functional; procedure, shortened: as §1
# [20] = organism: Mus musculus; test: Number of mice recovered from virus infected with Herpes simplex virus type-2 at 10% dosage twice in 6 th day out of 10 mice sampled; type: functional; procedure, shortened: as §3
# [21] = tested on: Mus musculus; test: Effect on the survival rate of mice infected with HSV-1 administered intravaginally at 5% dosage twice in a day; type: functional; procedure, shortened: as §1
# [22] = tested on: Mus musculus; test: Effect on the survival rate of mice iinfected with HSV-1 administered intravaginally at 2.5% dosage twice in a day; type: functional; procedure, shortened: as §1
# [23] = tested on: Mus musculus; test: Effect on the survival rate of mice infected with HSV-2 administered intravaginally at 1.25% dosage twice in a day; type: functional; procedure, shortened: as §1
# [24] = organism: Mus musculus; test: Number of mice recovered from virus infected with Herpes simplex virus type-2 at 10% dosage twice in 4 th day out of 10 mice sampled; type: functional; procedure, shortened: as §3
# [25] = tested on: Mus musculus; test: Effect on the survival rate of mice infected with HSV-2 administered intravaginally at 5% dosage twice in a day; type: functional; procedure, shortened: as §1
# [26] = organism: Mus musculus; test: Number of mice recovered from virus infected with Herpes simplex virus type-2 at 2.5% dosage twice in 6 th day out of 10 mice sampled; type: functional; procedure, shortened: as §3
# [27] = tested on: Mus musculus; test: Effect on the survival rate of mice infected with HSV-2 administered intravaginally at 2.5% dosage twice in a day; type: functional; procedure, shortened: as §1
# [28] = organism: Mus musculus; test: Number of mice recovered from virus infected with Herpes simplex virus type-2 at 1.25% dosage twice in 3 rd day out of 10 mice sampled; type: functional; procedure, shortened: as §3
# [29] = organism: Mus musculus; test: Number of mice recovered from virus infected with Herpes simplex virus type-2 at 5% dosage twice in 7 th day out of 8 mice sampled; type: functional; procedure, shortened: as §3
# [30] = organism: Mus musculus; test: Number of mice recovered from virus infected with Herpes simplex virus type-2 at 1.25% dosage twice in 7 th day out of 10 mice sampled; type: functional; procedure, shortened: as §3
# [31] = tested on: Mus musculus; test: Effect on the survival rate of mice infected with HSV-1 administered intravaginally at 1.25% dosage twice in a day; type: functional; procedure, shortened: as §1
# [32] = organism: Mus musculus; test: Number of mice recovered from virus infected with Herpes simplex virus type-2 at 5% dosage twice in 1 st day out of 10 mice sampled; type: functional; procedure, shortened: as §3
# [33] = tested on: Mus musculus; test: Effect on the survival rate of mice iinfected with HSV-1 administered intravaginally at 1.25% dosage twice in a day; type: functional; procedure, shortened: as §1
# [34] = organism: Mus musculus; test: Number of mice recovered from virus infected with Herpes simplex virus type-2 at 5% dosage twice in 3 rd day out of 10 mice sampled; type: functional; procedure, shortened: as §3
# [35] = tested on: Mus musculus; test: Effect on the survival rate of mouse infected with herpes genitalis (HSV-2) administered intravaginally at 5% twice in a day; type: functional
# [36] = organism: Mus musculus; test: Number of mice recovered from virus infected with Herpes simplex virus type-2 at 2.5% dosage twice in 1st day out of 10 mice sampled; type: functional; procedure, shortened: as §3
# [37] = organism: Mus musculus; test: Number of mice recovered from virus infected with Herpes simplex virus type-2 at 10% dosage twice in 3 rd day out of 10 mice sampled; type: functional; procedure, shortened: as §3
# [38] = organism: Mus musculus; test: Number of mice recovered from virus infected with Herpes simplex virus type-2 at 5% dosage twice in 4 th day out of 10 mice sampled; type: functional; procedure, shortened: as §3
# [39] = organism: Mus musculus; test: Number of mice recovered from virus infected with Herpes simplex virus type-2 at 5% dosage twice in 2 nd day out of 10 mice sampled; type: functional; procedure, shortened: as §3
# [40] = tested on: Mus musculus; test: Effect on the survival rate of mice infected with HSV-2 administered intravaginally at 10% dosage twice in a day; type: functional; procedure, shortened: as §1
smiles,measurement,setting,value
CCc1n[nH]c(CC)c1CCCCCCOc1ccc(O)cc1Cl,MIC,[1],12 µg/mL
COc1ccc(OCCCCCCCc2c(C)nn(C)c2C)c(Cl)c1,Average survival,[2],>10 days
same,Survival,[2],30%
same,Average survival,[3],>7 days
same,Survival,[3],10%
same,MIC,[1],0.7 µg/mL
CCc1n[nH]c(CC)c1CCCCCCOc1ccc(OC)cc1,MIC,[4],inactive
CCc1nn(-c2ccccn2)c(CC)c1CCCCCCOc1ccc(OC)cc1Cl,MIC,[1],6 µg/mL
Nc1ncnc2c1ncn2[C@@H]1O[C@H](CO)[C@@H](O)[C@@H]1O [VIDARABINE],Average survival,[5],>9 days
same,Survival,[5],10%
same,Average survival,[6],>13 days
same,Survival,[6],60%
CCc1n[nH]c(CC)c1CCCCOc1ccc(OC)cc1Cl,MIC,[1],6 µg/mL
CCc1nn(C(C)=O)c(CC)c1CCCCCCOc1ccc(OC)cc1Cl,MIC,[4],inactive
CCc1n[nH]c(CC)c1CCCCCCOc1ccc(OC)cc1Cl.CS(=O)(=O)O,No. of mice receovered,[7],1
same,No. of mice receovered,[8],0
same,No. of mice receovered,[9],0
same,No. of mice receovered,[10],0
same,No. of mice receovered,[11],1
same,No. of mice receovered,[12],0
same,No. of mice receovered,[13],0
same,No. of mice receovered,[14],0
same,Average survival,[15],>11 days
same,No. of mice receovered,[16],0
same,No. of mice receovered,[17],0
same,No. of mice receovered,[18],0
same,Average survival,[5],>11 days
same,Survival,[5],60%
same,Average survival,[19],>13 days
same,Survival,[19],70%
same,No. of mice receovered,[20],0
same,Average survival,[21],>12 days
same,Survival,[21],60%
same,Survival,[22],40%
same,Average survival,[23],>10 days
same,Survival,[23],40%
same,No. of mice receovered,[24],0
same,Average survival,[25],>13 days
same,Survival,[25],90%
same,No. of mice receovered,[26],0
same,Average survival,[27],>12 days
same,Survival,[27],70%
same,No. of mice receovered,[28],0
same,No. of mice receovered,[29],0
same,No. of mice receovered,[30],0
same,Average survival,[31],>10 days
same,No. of mice receovered,[32],1
same,Survival,[33],30%
same,Average survival,[6],>13 days
same,No. of mice receovered,[34],0
same,Survival,[35],80%
same,No. of mice receovered,[36],0
same,No. of mice receovered,[37],0
same,No. of mice receovered,[38],0
same,No. of mice receovered,[39],0
same,Average survival,[40],>13 days
same,Survival,[40],90%
CCc1nn(-c2ccccc2)c(CC)c1CCCCCCOc1ccc(OC)cc1Cl,MIC,[1],3 µg/mL
